Results from different studies.
Each line is one published result; the experiments were not run side by side.
PTGS1: Prostaglandin G/H synthase 1 (PTGS1, Ovis aries, UniProt P05979)
MAP2K2: Dual specificity mitogen-activated protein kinase kinase 2 (MAP2K2, Homo sapiens, UniProt P36507)
rep papain-like protease: Replicase polyprotein 1ab, papain-like protease (rep, Porcine epidemic diarrhea virus, UniProt P0C6Y4)
rep main protease: Replicase polyprotein 1ab, main protease (rep, Porcine epidemic diarrhea virus, UniProt P0C6Y4)
IPMK: Inositol polyphosphate multikinase (IPMK, Homo sapiens, UniProt Q8NFU5)
ALDH3A1: Aldehyde dehydrogenase, dimeric NADP-preferring (ALDH3A1, Homo sapiens, UniProt P30838)

For `CN1CCC(CNc2ccc3ncc(-c4cccc(OC(F)(F)F)c4)n3n2)CC1`, the IC50 was 6.66 µM (D(1A) dopamine receptor (DRD1, Homo sapiens, UniProt P21728); cAMP, antagonist).
With `COc1cc(NC(=O)c2cnn(-c3ccc([N+](=O)[O-])cc3)c2C(F)(F)F)cc(OC)c1` the IC50 was 1.74 µM (PTGS1; enzyme activity, inhibitor).
`CC(=NNC(=O)c1cc(-c2ccccc2)n(-c2ccc(S(N)(=O)=O)cc2)n1)c1ccc(Br)cc1` gave an IC50 of 3.14 µM (PTGS1; enzyme activity, inhibitor).
The IC50 of `C=CC(=O)N1CCC(CNc2ncnc(N)c2-c2ccc(Oc3ccccc3)cc2)CC1` is reported as > 5 µM (MAP2K2; enzyme activity, inhibitor).
The IC50 of `O=C(NCc1cc(O)c(O)c(Br)c1)c1cccc(C(F)(F)F)c1` is reported as 1.95 µM (rep papain-like protease; enzyme activity, inhibitor, FRET).
`O=C1Nc2ccc(I)cc2/C1=C/c1cc(Br)c(O)c(Br)c1` gave an IC50 of 1.13 µM (Mitogen-activated protein kinase kinase kinase 20 (MAP3K20, Homo sapiens, UniProt Q9NYL2); enzyme activity, inhibitor).
With `NC(N)=S` the IC50 was 23.8 µM (Urease (Canavalia ensiformis, UniProt P07374); enzyme activity, inhibitor).
For `CC(=O)Oc1cccc(C(=O)NCc2cc(O)c(O)c(Br)c2)c1C`, the IC50 was 7.35 µM (rep main protease; enzyme activity, inhibitor, FRET).
`COc1ccc(C=NNC(=O)c2cc(-c3ccccc3)n(-c3ccc(S(N)(=O)=O)cc3)n2)cc1OC` gave an IC50 of 9.78 µM (PTGS1; enzyme activity, inhibitor).
`CCC(C(=O)NCc1cc(O)c(O)c(Br)c1)c1ccccc1` (stereo not shown) has an IC50 of 7.53 µM (rep main protease; enzyme activity, inhibitor, FRET).
With `NS(=O)(=O)c1ccc(-n2nc(C(=O)NN=Cc3ccc(O)cc3)cc2-c2ccccc2)cc1` the IC50 was 3.84 µM (PTGS1; enzyme activity, inhibitor).
`O=C(NCc1cc(O)c(O)c(Br)c1)c1ccccc1` has an IC50 of 12.7 µM (rep papain-like protease; enzyme activity, inhibitor, FRET).
For `O=C(Nc1ccc(-c2ccccc2)cc1)c1cnn(-c2ccc([N+](=O)[O-])cc2)c1C(F)(F)F`, the IC50 was 5.91 µM (PTGS1; enzyme activity, inhibitor).
The IC50 of `COc1ccc(N2CCN(Cc3cn4c(-c5ccc(Br)cc5)nnc4s3)CC2)cc1` is reported as ~0.518 µM (Aifm2 (Mus musculus, UniProt Q8BUE4, A354T/L360F); enzyme activity, inhibitor, absorbance).
For `C=CC(=O)N1CCC([C@@H]2CCNc3c(C(N)=O)c(-c4ccc(Oc5ccccc5)cc4)nn32)CC1`, the IC50 was 0.133 µM (MAP2K2; enzyme activity, inhibitor).
`O=C(NCc1cc(O)c(O)c(Br)c1)N1CCCC1` has an IC50 of 2.88 µM (rep main protease; enzyme activity, inhibitor, FRET).
For `NS(=O)(=O)c1ccc(-n2nc(-c3nnc(CCl)o3)cc2-c2ccccc2)cc1`, the IC50 was 6.72 µM (PTGS1; enzyme activity, inhibitor).
`COc1cccc(CNc2nc(NC3CCN(C(=O)c4ccccc4)CC3)c3nc[nH]c3n2)c1` gave an IC50 of 9 µM (IPMK; enzyme activity, inhibitor).
For `OC[C@H]1O[C@@H](Oc2ccc(O)c3cccc(O)c23)[C@H](O)[C@@H](O)[C@@H]1O`, the IC50 was < 10 µM (ALDH3A1; enzyme activity, inhibitor, fluorescence).
`COCCNc1nc(NCc2cccc(-c3ccc(OC)cc3)c2)nc2[nH]cnc12` has an IC50 of 38 µM (IPMK; enzyme activity, inhibitor).
The IC50 of `CN(C)c1ccc(C(=O)NCc2cc(O)c(O)c(Br)c2)cc1` is reported as 7.61 µM (rep main protease; enzyme activity, inhibitor, FRET).
`C=C1CC/C=C(\C)CC[C@@H]2[C@@H]1CC2(C)C` gave an IC50 of 0.587 µM (Transient receptor potential cation channel subfamily V member 1, non-phosphorylated (TRPV1, Homo sapiens, UniProt Q8NER1); ion current, patch clamp).
With `Nc1nc2c(s1)C(c1ccccc1Cl)CC(=O)N2` (stereo not shown) the IC50 was < 10 µM (ALDH3A1; enzyme activity, inhibitor, fluorescence).
The IC50 of `Cc1ccc(S(=O)(=O)NNc2ccc([N+](=O)[O-])cc2[N+](=O)[O-])cc1` is reported as 194 µM (PTGS1; enzyme activity, inhibitor).
The IC50 of `O=C(NCc1cc(O)c(O)c(Br)c1)c1ccco1` is reported as 12.2 µM (rep main protease; enzyme activity, inhibitor, FRET).
For `NS(=O)(=O)c1ccc(-n2nc(C(=O)NN=Cc3cccnc3)cc2-c2ccccc2)cc1`, the IC50 was 8.94 µM (PTGS1; enzyme activity, inhibitor).
`O=C(NCc1cc(O)c(O)c(Br)c1)c1nccs1` has an IC50 of 2.52 µM (rep main protease; enzyme activity, inhibitor, FRET).
With `CC(=NNC(=O)c1cc(-c2ccccc2)n(-c2ccc(S(N)(=O)=O)cc2)n1)c1ccc(C)cc1` the IC50 was 3.32 µM (PTGS1; enzyme activity, inhibitor).
